Test results as given in ChEMBL document CHEMBL1152431, “p-Guanidinoethyl calixarene and parent phenol derivatives exhibiting antibacterial activities. Synthesis and biological evaluation” (Bioorg Med Chem, 2009).
Calls of active or inactive are those of the source. No cut-off for these calls is given here.

Legend:
[1] = Selectivity index, ratio of IC50 for human MRC5 cells after 24 hrs to MIC for Escherichia coli ATCC 25922; type: functional
Outline: (§1)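 SI computed as the MRC-5 IC50 after 24 h of drug exposure divided by the broth microdilution MIC for the named reference strain.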

Pseudomonas aeruginosa [2] = assay: Antibacterial activity against Pseudomonas aeruginosa ATCC 27853 after 18 to 24 hrs by broth microdilution method; type: functional
Outline: (§2)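 CLSI broth microdilution in Mueller-Hinton broth, with a final inoculum of 1 × 10^5 CFU/mL in U-bottom microplates. Isolate purity was checked at each test by colony morphology and Gram stain. Drug dilutions were added and plates incubated 18–24 h at 35 °C. Growth was read as absorbance at 540 nm to give the MIC.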

Staphylococcus aureus [3] = assay: Antibacterial activity against Staphylococcus aureus ATCC 29213 after 18 to 24 hrs by broth microdilution method; type: functional; outline: as §2
[4] = Selectivity index, ratio of IC50 for human MRC5 cells after 24 hrs to MIC for Staphylococcus aureus ATCC 29213; type: functional; outline: as §1
Escherichia coli [5] = assay: Antibacterial activity against Escherichia coli ATCC 25922 after 18 to 24 hrs by broth microdilution method; type: functional; outline: as §2
MRC5 [6] = assay: Cytotoxicity against human MRC5 cells after 168 hrs; type: cell-based; conditions: MRC5, 168 h
Outline: (§3)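 MRC-5 human embryonic lung fibroblasts were grown in MEM with 10% heat-inactivated FBS and no antibiotics at 37 °C, 5% CO2, and seeded at 10^4 cells/well. After 48 h, drugs were applied at 256 to 1 µg/mL for 24, 48 or 168 h. Viability was read by MTT, or by LDH release for some compounds, as percent of untreated control. IC50 was given as a range; 8 wells per dose, 3 independent experiments.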

MRC5 [7] = assay: Cytotoxicity against human MRC5 cells after 24 hrs; type: cell-based; conditions: MRC5, 24 h; outline: as §3
[8] = Selectivity index, ratio of IC50 for human MRC5 cells after 24 hrs to MIC for Enterococcus faecalis ATCC 29212; type: functional; outline: as §1
[9] = Selectivity index, ratio of IC50 for human MRC5 cells after 24 hrs to MIC for Staphylococcus aureus ATCC 25923; type: functional; outline: as §1
Enterococcus faecalis [10] = assay: Antibacterial activity against Enterococcus faecalis ATCC 29212 after 18 to 24 hrs by broth microdilution method; type: functional; outline: as §2
[11] = Selectivity index, ratio of IC50 for human MRC5 cells after 24 hrs to MIC for Pseudomonas aeruginosa ATCC 27853; type: functional; outline: as §1
Staphylococcus aureus [12] = assay: Antibacterial activity against Staphylococcus aureus ATCC 25923 after 18 to 24 hrs by broth microdilution method; type: functional; outline: as §2
MRC5 [13] = assay: Cytotoxicity against human MRC5 cells after 48 hrs; type: cell-based; conditions: MRC5, 48 h; outline: as §3
Escherichia coli [14] = assay: Antibacterial activity against Escherichia coli ATCC 25922 upto 256 ug/mL after 18 to 24 hrs by broth microdilution method; type: functional, organism-based; outline: as §2
Pseudomonas aeruginosa [15] = assay: Antibacterial activity against Pseudomonas aeruginosa ATCC 27853 upto 256 ug/mL after 18 to 24 hrs by broth microdilution method; type: functional, organism-based; outline: as §2
Staphylococcus aureus [16] = assay: Antibacterial activity against Staphylococcus aureus ATCC 29213 upto 256 ug/mL after 18 to 24 hrs by broth microdilution method; type: functional, organism-based; outline: as §2
Enterococcus faecalis [17] = assay: Antibacterial activity against Enterococcus faecalis ATCC 29212 upto 256 ug/mL after 18 to 24 hrs by broth microdilution method; type: functional, organism-based; outline: as §2
Staphylococcus aureus [18] = assay: Antibacterial activity against Staphylococcus aureus ATCC 25923 upto 256 ug/mL after 18 to 24 hrs by broth microdilution method; type: functional, organism-based; outline: as §2

## N=C(N)NCCCCCCCCCCNC(=N)N.O=C(O)C(F)(F)F [SYNTHALIN A]
[1]
  Selectivity Index: 2
Pseudomonas aeruginosa [2]
  MIC: 128 µg/mL
Staphylococcus aureus [3]
  MIC: 16 µg/mL
[4]
  Selectivity Index: 8
Escherichia coli [5]
  MIC: 64 µg/mL
MRC5 [6]
  IC50: < 1 µg/mL
MRC5 [7]
  IC50: 128 µg/mL
[8]
  Selectivity Index: 0.5
[9]
  Selectivity Index: 2
Enterococcus faecalis [10]
  MIC: 256 µg/mL
[11]
  Selectivity Index: 1
Staphylococcus aureus [12]
  MIC: 64 µg/mL
MRC5 [13]
  IC50: 8 µg/mL

## N=C(N)NCCc1ccc(O)cc1.O=C(O)C(F)(F)F
[1]
  Selectivity Index: >0.5
Pseudomonas aeruginosa [2]
  MIC: > 512 µg/mL
Staphylococcus aureus [3]
  MIC: 512 µg/mL
[4]
  Selectivity Index: >0.5
Escherichia coli [5]
  MIC: 512 µg/mL
MRC5 [6]
  IC50: 32 µg/mL
MRC5 [7]
  IC50: > 256 µg/mL
[9]
  Selectivity Index: >0.5
Enterococcus faecalis [10]
  MIC: > 512 µg/mL
Staphylococcus aureus [12]
  MIC: 512 µg/mL
MRC5 [13]
  IC50: > 256 µg/mL

## Cc1ccc(-c2ccc(COc3ccc(CCNC(=N)N)cc3)cn2)nc1.O=C(O)C(F)(F)F
[1]
  Selectivity Index: >16
Pseudomonas aeruginosa [2]
  MIC: 128 µg/mL
Staphylococcus aureus [3]
  MIC: 4 µg/mL
[4]
  Selectivity Index: >32
Escherichia coli [5]
  MIC: 8 µg/mL
MRC5 [7]
  IC50: > 128 µg/mL
[8]
  Selectivity Index: >2
[9]
  Selectivity Index: >16
Enterococcus faecalis [10]
  MIC: 64 µg/mL
[11]
  Selectivity Index: >1
Staphylococcus aureus [12]
  MIC: 8 µg/mL
MRC5 [13]
  IC50: > 128 µg/mL

## Cc1csc(-c2nc(COc3ccc(CCNC(=N)N)cc3)cs2)n1.O=C(O)C(F)(F)F
[1]
  Selectivity Index: 1
Pseudomonas aeruginosa [2]
  MIC: 128 µg/mL
Staphylococcus aureus [3]
  MIC: 8 µg/mL
[4]
  Selectivity Index: 8
Escherichia coli [5]
  MIC: 64 µg/mL
MRC5 [6]
  IC50: 8 µg/mL
MRC5 [7]
  IC50: 64 µg/mL
[8]
  Selectivity Index: 1
[9]
  Selectivity Index: 4
Enterococcus faecalis [10]
  MIC: 64 µg/mL
[11]
  Selectivity Index: 0.5
Staphylococcus aureus [12]
  MIC: 16 µg/mL
MRC5 [13]
  IC50: 32 µg/mL

## N=C(N)NCCc1cc2c(O)c(c1)Cc1cc(CCNC(=N)N)cc(c1O)Cc1cc(CCNC(=N)N)cc(c1O)Cc1cc(CCNC(=N)N)cc(c1O)C2.O=C(O)C(F)(F)F
[1]
  Selectivity Index: >64
Pseudomonas aeruginosa [2]
  MIC: 32 µg/mL
Staphylococcus aureus [3]
  MIC: 8 µg/mL
[4]
  Selectivity Index: >32
Escherichia coli [5]
  MIC: 4 µg/mL
MRC5 [6]
  IC50: 128 µg/mL
MRC5 [7]
  IC50: > 256 µg/mL
[8]
  Selectivity Index: >8
[9]
  Selectivity Index: >32
Enterococcus faecalis [10]
  MIC: 32 µg/mL
[11]
  Selectivity Index: >8
Staphylococcus aureus [12]
  MIC: 8 µg/mL
MRC5 [13]
  IC50: > 256 µg/mL

## Cc1csc(-c2nc(COc3c4cc(CCNC(=N)N)cc3Cc3cc(CCNC(=N)N)cc(c3O)Cc3cc(CCNC(=N)N)cc(c3OCc3csc(-c5nc(C)cs5)n3)Cc3cc(CCNC(=N)N)cc(c3O)C4)cs2)n1.O=C(O)C(F)(F)F
[1]
  Selectivity Index: 1
Pseudomonas aeruginosa [2]
  MIC: 16 µg/mL
Staphylococcus aureus [3]
  MIC: 16 µg/mL
[4]
  Selectivity Index: 1
Escherichia coli [5]
  MIC: 16 µg/mL
MRC5 [6]
  IC50: 16 µg/mL
MRC5 [7]
  IC50: 16 µg/mL
[8]
  Selectivity Index: 2
[9]
  Selectivity Index: 2
Enterococcus faecalis [10]
  MIC: 8 µg/mL
[11]
  Selectivity Index: 1
Staphylococcus aureus [12]
  MIC: 8 µg/mL
MRC5 [13]
  IC50: 16 µg/mL

## Cc1cccc(-c2cccc(COc3ccc(CCNC(=N)N)cc3)n2)n1.O=C(O)C(F)(F)F
[1]
  Selectivity Index: 0.25
Pseudomonas aeruginosa [2]
  MIC: 128 µg/mL
Staphylococcus aureus [3]
  MIC: 8 µg/mL
[4]
  Selectivity Index: 4
Escherichia coli [5]
  MIC: 128 µg/mL
MRC5 [6]
  IC50: 2 µg/mL
MRC5 [7]
  IC50: 32 µg/mL
[8]
  Selectivity Index: 0.5
[9]
  Selectivity Index: 2
Enterococcus faecalis [10]
  MIC: 64 µg/mL
[11]
  Selectivity Index: 0.25
Staphylococcus aureus [12]
  MIC: 16 µg/mL
MRC5 [13]
  IC50: 16 µg/mL

## O=C([O-])C(F)(F)F.[Na+]
Escherichia coli [14]
  Activity: inactive
Pseudomonas aeruginosa [15]
  Activity: inactive
Staphylococcus aureus [16]
  Activity: inactive
Enterococcus faecalis [17]
  Activity: inactive
Staphylococcus aureus [18]
  Activity: inactive

## Cc1cccc(-c2cccc(COc3c4cc(CCNC(=N)N)cc3Cc3cc(CCNC(=N)N)cc(c3O)Cc3cc(CCNC(=N)N)cc(c3OCc3cccc(-c5cccc(C)n5)n3)Cc3cc(CCNC(=N)N)cc(c3O)C4)n2)n1.O=C(O)C(F)(F)F
[1]
  Selectivity Index: 1
Pseudomonas aeruginosa [2]
  MIC: 16 µg/mL
Staphylococcus aureus [3]
  MIC: 16 µg/mL
[4]
  Selectivity Index: 1
Escherichia coli [5]
  MIC: 16 µg/mL
MRC5 [6]
  IC50: 16 µg/mL
MRC5 [7]
  IC50: 16 µg/mL
[8]
  Selectivity Index: 1
[9]
  Selectivity Index: 1
Enterococcus faecalis [10]
  MIC: 16 µg/mL
[11]
  Selectivity Index: 1
Staphylococcus aureus [12]
  MIC: 16 µg/mL
MRC5 [13]
  IC50: 16 µg/mL

## N=C(N)c1ccc(OCCCCCCOc2ccc(C(=N)N)cc2)cc1.O=C(O)C(F)(F)F
[1]
  Selectivity Index: 4
Pseudomonas aeruginosa [2]
  MIC: 32 µg/mL
Staphylococcus aureus [3]
  MIC: < 1 µg/mL
[4]
  Selectivity Index: 32
Escherichia coli [5]
  MIC: 8 µg/mL
MRC5 [6]
  IC50: 4 µg/mL
MRC5 [7]
  IC50: 32 µg/mL
[8]
  Selectivity Index: 16
[9]
  Selectivity Index: 8
Enterococcus faecalis [10]
  MIC: 2 µg/mL
[11]
  Selectivity Index: 1
Staphylococcus aureus [12]
  MIC: 4 µg/mL
MRC5 [13]
  IC50: 16 µg/mL

## Cc1ccc(-c2ccc(COc3c4cc(CCNC(=N)N)cc3Cc3cc(CCNC(=N)N)cc(c3O)Cc3cc(CCNC(=N)N)cc(c3OCc3ccc(-c5ccc(C)cn5)nc3)Cc3cc(CCNC(=N)N)cc(c3O)C4)cn2)nc1.O=C(O)C(F)(F)F
[1]
  Selectivity Index: >4
Pseudomonas aeruginosa [2]
  MIC: 32 µg/mL
Staphylococcus aureus [3]
  MIC: 8 µg/mL
[4]
  Selectivity Index: >16
Escherichia coli [5]
  MIC: 32 µg/mL
MRC5 [7]
  IC50: > 128 µg/mL
[8]
  Selectivity Index: >16
[9]
  Selectivity Index: >16
Enterococcus faecalis [10]
  MIC: 8 µg/mL
[11]
  Selectivity Index: >4
Staphylococcus aureus [12]
  MIC: 8 µg/mL
MRC5 [13]
  IC50: > 128 µg/mL
